This is an account of results in ChEMBL document CHEMBL1154914, “Orally bioavailable anti-HBV dinucleotide acyloxyalkyl prodrugs” (Bioorg Med Chem Lett, 2010).

As a reminder, the CC50 is the concentration giving 50% cytotoxicity. For orientation: half-life means how long it takes for the measured level to halve. A word on the EC90: it is the concentration at which the effect reaches the 90% level. As a reminder, the EC50 is the concentration giving half of the maximal effect.

The structures appear in SMILES notation. Calls of active or inactive are those of the source. No cut-off for these calls is given here. Bounds are passed on as bounds.

Series [1] can be described thus: Cytotoxicity against african green monkey Vero cells after 24 hrs by MTT assay. Format: cell-based. Particulars: chlorocebus sabaeus.
Series [2] in a line: Cytotoxicity against MDBK cells after 24 hrs by MTT assay. Particulars: cattle. Format: cell-based, Bos taurus.
Series [3] can be described thus: Cytotoxicity against human HFF cells after 24 hrs by MTT assay. Format: cell-based.
Series [4] is described as follows: Half life in simulated gastric fluid after 1 hr by reverse phase HPLC. Format: physicochemical. A digest of the protocol:
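Prodrug stock of 2 mg/200 μL DMSO, diluted 1:20 in USP simulated gastric fluid and held at 37 °C for 1 h. Timed aliquots were quenched with methanol, brought to pH 6.0 with NH4OAc/NaOH, centrifuged and concentrated. Read by reversed-phase C18 HPLC using a 30 min gradient from 0.1 M NH4OAc to 80:20 CH3CN:NH4OAc at 1 mL/min.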

Series [5] concerns Hepatitis B virus. The series can be described thus: Antiviral activity against HBV infected in mouse assessed as liver HBV DNA level at 300-400 mg/kg, po QD for 14 days by Southern blotting. Format: functional, organism-based. The gist of the method: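 HBV transgenic mice, pre-biopsied for liver HBV DNA and block-randomized (8/group). Dosed 300 to 400 mg/kg by oral gavage once daily for 14 days in 0.05 M citric acid pH 2.4 (0.1 mL per 20 g). Liver Southern blot with a 32P HBV genomic probe, hybridized overnight at 60°C and read by phosphorimaging. Viral DNA was ratioed to the transgene band (1.3 copies/cell). ADV was the positive control.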

Series [6] concerns Hepatitis B virus. Put plainly: Antiviral activity against wild type HBV infected in HepG2.2.15 cells assessed as nucleic acid and protein levels dosed daily for 9 days and measured 24 hrs after last treatment by Southern blot hybridization. The note with it: for EC50: Hepatitis B virus, HepG2 2.2.15. Format: functional, organism-based, HepG2 2.2.15.
The test system of series [7] is Hepatitis B virus. Put plainly: Antiviral activity against 3TC-resistant HBV with polymerase M204I mutation infected in HepG2.2.15 cells assessed as nucleic acid and protein levels dosed daily for 9 days and measured 24 hrs after last treatment by Southern blot hybridization. The note with it: for EC50: Hepatitis B virus, HepG2 2.2.15. The series is classed as functional, organism-based, HepG2 2.2.15.

The subject of series [8] is Hepatitis B virus. The series can be described thus: Antiviral activity against 3TC-resistant HBV with polymerase LMMV mutation infected in HepG2.2.15 cells assessed as nucleic acid and protein levels dosed daily for 9 days and measured 24 hrs after last treatment by Southern blot hybridization. Format: functional, organism-based, HepG2 2.2.15. Particulars: for EC50: Hepatitis B virus, HepG2 2.2.15.

Series [9] has as its system Hepatitis B virus. The series can be described thus: Antiviral activity against 3TC-resistant HBV with polymerase L180M mutation infected in HepG2.2.15 cells assessed as nucleic acid and protein levels dosed daily for 9 days and measured 24 hrs after last treatment by Southern blot hybridization. Particulars: for EC50: Hepatitis B virus, HepG2 2.2.15. The series is classed as functional, organism-based, HepG2 2.2.15.

Series [10] relates to Hepatitis B virus. Put plainly: Antiviral activity against ADV-resistant HBV N236T mutation infected in HepG2.2.15 cells assessed as nucleic acid and protein levels dosed daily for 9 days and measured 24 hrs after last treatment by Southern blot hybridization. The series is classed as functional, organism-based, HepG2 2.2.15. The note with it: for EC50: Hepatitis B virus, HepG2 2.2.15.

Series [11] has as its system Hepatitis B virus. Put plainly: Antiviral activity against 3TC-resistant HBV with polymerase M204V mutation infected in HepG2.2.15 cells assessed as nucleic acid and protein levels dosed daily for 9 days and measured 24 hrs after last treatment by Southern blot hybridization. The series is classed as functional, organism-based, HepG2 2.2.15. The note with it: for EC50: Hepatitis B virus, HepG2 2.2.15.

A further series concerns Mus musculus. The series can be described thus: Toxicity against HBV infected mouse at 300-400 mg/kg, po QD for 14 days. The note with it: in vivo, 336 h. The series is classed as organism-based.
The test system of series [12] is Hepatitis B virus. Put plainly: Antiviral activity against HBV infected in mouse assessed as reduction in liver HBV DNA level dosed po QD for 14 days by Southern blotting. The series is classed as functional, organism-based. A digest of the protocol: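 HBV transgenic mice, pre-biopsied for liver HBV DNA and block-randomized (8/group). Gavaged at 1, 5, 10 or 100 mg/kg once daily for 14 days in 0.05 M citric acid pH 2.4, against placebo and an ADV control. Liver taken after the last dose. HBV DNA by Southern blot with a 32P genomic probe and phosphorimaging, normalized to the transgene band (1.3 copies/cell).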

Series [13] in a line: Half life in simulated intestinal fluid after 1 hr by reverse phase HPLC. Format: physicochemical. The gist of the method: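 Prodrug stock (2 mg per 200 μL DMSO) diluted 1:20 into simulated intestinal fluid and held at 37 °C for 1 h. Aliquots at selected times were quenched with methanol, brought to pH 6.0 with NH4OAc/NaOH, centrifuged, concentrated and redissolved in 0.1 M NH4OAc. Analysed by reversed-phase C18 HPLC with photodiode-array detection, 0.1 M NH4OAc to 80:20 CH3CN:NH4OAc gradient over 30 min.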

Regarding `CO[C@@H]1[C@H](OP(=O)(OC[C@H]2O[C@@H](n3cnc4c(N)ncnc43)C[C@@H]2O)SCOC(=O)C(C)(C)C)[C@@H](CO)O[C@H]1n1ccc(=O)[nH]c1=O` (stereo partly drawn), the CC50 at 24 h in series [1], in series [2] and in series [3] was over 1000 µM throughout. The compound also had a half-life in series [4] of over 1 h. In the series with Hepatitis B virus [5], the outcome was Active.

With `CC(C)(C)C(=O)OCOP(=O)(COCCn1cnc2c(N)ncnc21)OCOC(=O)C(C)(C)C` [ADEFOVIR DIPIVOXIL], the EC90 with Hepatitis B virus [6] turned out to be 7 µM; with Hepatitis B virus [7], 8 µM; in the series on Hepatitis B virus [8], 8.3 µM; in the series on Hepatitis B virus [9] it was 8.2 µM; in the series with Hepatitis B virus [10] it was 29 µM; in the series on Hepatitis B virus [11], 7.2 µM. In addition, the EC50 in the series on Hepatitis B virus [6] came out at 1.5 µM; with Hepatitis B virus [7], 2 µM; with Hepatitis B virus [8] it was 2.2 µM; in the series with Hepatitis B virus [9], 2.1 µM; in the series with Hepatitis B virus [10] it was 7.5 µM; with Hepatitis B virus [11], 1.8 µM.

Regarding `CO[C@@H]1[C@H](OP(=O)(OC[C@H]2O[C@@H](n3cnc4c(N)ncnc43)C[C@@H]2O)SCOC(=O)OC(C)C)[C@@H](CO)O[C@H]1n1ccc(=O)[nH]c1=O` (stereo partly drawn) [INARIGIVIR SOPROXIL], the EC90 is 8.5 µM in the series on Hepatitis B virus [6]; 9.2 µM with Hepatitis B virus [7]; 9.3 µM in the series with Hepatitis B virus [8]; 8.6 µM with Hepatitis B virus [9]; 8.7 µM in the series on Hepatitis B virus [10]; 8.3 µM with Hepatitis B virus [11]. For the same compound, the EC50 is 2.5 µM with Hepatitis B virus [6]; 3 µM in the series with Hepatitis B virus [7]; 3.1 µM with Hepatitis B virus [8]; 2.1 µM in the series with Hepatitis B virus [9]; 2.8 µM in the series with Hepatitis B virus [10]; 2.4 µM in the series with Hepatitis B virus [11]. Further, the Activity entry with Mus musculus is “Non-toxic”; in the series on Hepatitis B virus [12] it was “Dose-dependent effect”. Further, the CC50 at 24 h in series [1], in series [2] and in series [3] was over 1000 µM in each case. The half-life in [4] was over 1 h. Further, the result with Hepatitis B virus [5] was Active.

In the case of `CO[C@@H]1[C@H](OP(=O)(S)OC[C@H]2O[C@@H](n3cnc4c(N)ncnc43)C[C@@H]2O)[C@@H](CO)O[C@H]1n1ccc(=O)[nH]c1=O` (stereo partly drawn) [INARIGIVIR], the half-maximal cytotoxic concentration (CC50) at 24 h in series [1], in series [2] and in series [3] was over 1000 µM in each case. Moreover, the half-life in series [4] was under 0.25 h; in series [13], 1 h.

Take `Nc1ccn([C@@H]2CS[C@H](CO)O2)c(=O)n1` [LAMIVUDINE]: the EC90 in the series on Hepatitis B virus [6] is 0.7 µM; with Hepatitis B virus [7] it was over 100 µM; in the series on Hepatitis B virus [8] it was over 100 µM; with Hepatitis B virus [9] it was 20 µM; in the series with Hepatitis B virus [10] it was 0.8 µM; in the series with Hepatitis B virus [11], over 100 µM. In addition, the EC50 was 0.2 µM in the series on Hepatitis B virus [6]; over 100 µM with Hepatitis B virus [7]; over 100 µM with Hepatitis B virus [8]; 5.3 µM in the series on Hepatitis B virus [9]; 0.2 µM with Hepatitis B virus [10]; over 100 µM with Hepatitis B virus [11].
